The text below walks through data of ChEMBL document CHEMBL3421593, “Design, synthesis, and biological evaluation of ring-constrained novobiocin analogues as hsp90 C-terminal inhibitors” (ACS Med Chem Lett, 2015).

Activity calls are given as the source filed them. The rule behind the calls is not given here. A value given as a limit tells only on which side of the number the result lay.

Test system in one data set: not listed separately
Put plainly: Antiproliferative activity against human SKBR3 cells. Type of data set: functional, cell-based. Particulars: SK-BR-3. The method, boiled down:
(§1)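 Breast cancer lines used were SKBr3 (estrogen receptor negative, Her2 overexpressing) and MCF-7 (estrogen receptor positive). Values are mean ± standard deviation from at least two separate experiments, each performed in triplicate.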
In general, IC50 refers to the midpoint of a concentration-inhibition curve. `COc1cccc(-c2cc(C(=O)Nc3cc4ccc5c(c4oc3=O)NC(=O)C(CCNC34C[C@H]6C[C@@H](C3)C[C@@H](C4)C6)O5)ccc2OC)c1` (stereo partly specified) displayed an IC50 of 0.88 µM.

Turning to `COc1cccc(-c2cc(C(=O)Nc3cc4ccc5c(c4oc3=O)NC(=O)C(CCNC3CCCCC3)O5)ccc2OC)c1` (stereo unspecified), the IC50 amounted to 0.78 µM. This IC50 and that of the compound before are within 1.5-fold of each other.

In turn, `COc1cccc(-c2cc(C(=O)Nc3cc4ccc5c(c4oc3=O)NC(=O)C(Cc3ccccc3)O5)ccc2OC)c1` (stereo unspecified) gave an IC50 of 21.5 µM.

`COc1cccc(-c2cc(C(=O)Nc3cc4ccc5c(c4oc3=O)NC(=O)C(CN3CCNCC3)O5)ccc2OC)c1` (stereo unspecified) showed an IC50 of 5.78 µM. This IC50 is about 3.7-fold lower than that of the compound before.

`COc1cccc(-c2cc(C(=O)Nc3cc4ccc5c(c4oc3=O)NC(=O)C(CCCN3CCCCC3)O5)ccc2OC)c1` (stereo unspecified) returned a 50% inhibitory concentration (IC50) of 0.78 µM.

`COc1cccc(-c2cc(C(=O)Nc3cc4ccc5c(c4oc3=O)NC(=O)C(CCCN3CCN(C)CC3)O5)ccc2OC)c1` (stereo unspecified) displayed an IC50 of 1.76 µM.

As to `COc1cccc(-c2cc(C(=O)Nc3cc4ccc5c(c4oc3=O)NC(=O)C(C(=O)N3CCCC3)O5)ccc2OC)c1` (stereo unspecified), the IC50 was greater than 50 µM.

The compound `COc1cccc(-c2cc(C(=O)Nc3cc4ccc(OCCN(C)C)c(OC)c4oc3=O)ccc2OC)c1` came in with an IC50 of 2 µM.

On to `COc1cccc(-c2cc(C(=O)Nc3cc4ccc5c(c4oc3=O)NC(=O)C(CCN(C)C)O5)ccc2OC)c1` (stereo unspecified), for which half-maximal inhibition (IC50) required 8.06 µM.

In turn, `COc1cccc(-c2cc(C(=O)Nc3cc4ccc5c(c4oc3=O)NC(=O)C(CCN3CCCC3)O5)ccc2OC)c1` (stereo unspecified) displayed an IC50 of 3.49 µM.

Compound `COc1cccc(-c2cc(C(=O)Nc3cc4ccc5c(c4oc3=O)NC(=O)C(Cc3ccc(Cl)cc3)O5)ccc2OC)c1` (stereo unspecified) showed a half-inhibitory concentration (IC50) greater than 50 µM.

Turning to `COc1cccc(-c2cc(C(=O)Nc3cc4ccc5c(c4oc3=O)NC(=O)C(c3ccccc3)O5)ccc2OC)c1` (stereo unspecified), it took 48.2 µM to reach half-maximal inhibition (IC50).

`COc1cccc(-c2cc(C(=O)Nc3cc4ccc(O[C@H]5OC(C)(C)[C@@H](OC)[C@H](O)[C@@H]5O)c(OC)c4oc3=O)ccc2OC)c1` displayed an IC50 of 13.9 µM.

In turn, `COc1cccc(-c2cc(C(=O)Nc3cc4ccc5c(c4oc3=O)NC(=O)C(CCCN3CCNCC3)O5)ccc2OC)c1` (stereo unspecified) registered a half-maximal inhibitory concentration (IC50) of 9.08 µM.

In turn, `COc1cccc(-c2cc(C(=O)Nc3cc4ccc5c(c4oc3=O)NC(=O)C(CCCNC3CCCCC3)O5)ccc2OC)c1` (stereo unspecified) gave an IC50 of 0.2 µM.

In another data set the test system is MCF7. Put plainly: Antiproliferative activity against human MCF7 cells.
Conditions: not given
Type of data set: functional, cell-based. The method, boiled down: as §1
For `COc1cccc(-c2cc(C(=O)Nc3cc4ccc5c(c4oc3=O)NC(=O)C(CCNC34C[C@H]6C[C@@H](C3)C[C@@H](C4)C6)O5)ccc2OC)c1` (stereo partly specified), the IC50 was 1.09 µM.

In turn, `COc1cccc(-c2cc(C(=O)Nc3cc4ccc5c(c4oc3=O)NC(=O)C(CCNC3CCCCC3)O5)ccc2OC)c1` (stereo unspecified) gave an IC50 of 1.16 µM.

Take `COc1cccc(-c2cc(C(=O)Nc3cc4ccc5c(c4oc3=O)NC(=O)C(Cc3ccccc3)O5)ccc2OC)c1` (stereo unspecified): the IC50 worked out at 22.1 µM. Compared with the last compound, the IC50 is about 19-fold higher.

In the case of `COc1cccc(-c2cc(C(=O)Nc3cc4ccc5c(c4oc3=O)NC(=O)C(CN3CCNCC3)O5)ccc2OC)c1` (stereo unspecified), 5.27 µM corresponded to half-maximal inhibition (IC50).

Take `COc1cccc(-c2cc(C(=O)Nc3cc4ccc5c(c4oc3=O)NC(=O)C(CCCN3CCCCC3)O5)ccc2OC)c1` (stereo unspecified): half-maximal inhibition (IC50) was put at 0.85 µM.

`COc1cccc(-c2cc(C(=O)Nc3cc4ccc5c(c4oc3=O)NC(=O)C(CCCN3CCN(C)CC3)O5)ccc2OC)c1` (stereo unspecified) had a 50% inhibitory concentration (IC50) of 2.43 µM.

In the case of `COc1cccc(-c2cc(C(=O)Nc3cc4ccc5c(c4oc3=O)NC(=O)C(C(=O)N3CCCC3)O5)ccc2OC)c1` (stereo unspecified), the IC50 was greater than 50 µM.

For `COc1cccc(-c2cc(C(=O)Nc3cc4ccc5c(c4oc3=O)NC(=O)C(CCN(C)C)O5)ccc2OC)c1` (stereo unspecified), the midpoint of inhibition, the IC50, lay at 11.4 µM. This lies in the double-digit micromolar range.

As for `COc1cccc(-c2cc(C(=O)Nc3cc4ccc5c(c4oc3=O)NC(=O)C(CCN3CCCC3)O5)ccc2OC)c1` (stereo unspecified), the 50% inhibitory concentration (IC50) came to 5.2 µM.

Consider `COc1cccc(-c2cc(C(=O)Nc3cc4ccc5c(c4oc3=O)NC(=O)C(Cc3ccc(Cl)cc3)O5)ccc2OC)c1` (stereo unspecified), for which the half-inhibitory concentration (IC50) is greater than 50 µM.

On to `COc1cccc(-c2cc(C(=O)Nc3cc4ccc5c(c4oc3=O)NC(=O)C(c3ccccc3)O5)ccc2OC)c1` (stereo unspecified), for which the IC50 is greater than 50 µM.

`COc1cccc(-c2cc(C(=O)Nc3cc4ccc(O[C@H]5OC(C)(C)[C@@H](OC)[C@H](O)[C@@H]5O)c(OC)c4oc3=O)ccc2OC)c1` gave a 50% inhibitory concentration (IC50) of 9 µM. That is a single-digit micromolar value.

Turning to `COc1cccc(-c2cc(C(=O)Nc3cc4ccc5c(c4oc3=O)NC(=O)C(CCCN3CCNCC3)O5)ccc2OC)c1` (stereo unspecified), the IC50 is 12.8 µM.

Consider `COc1cccc(-c2cc(C(=O)Nc3cc4ccc5c(c4oc3=O)NC(=O)C(CCCNC3CCCCC3)O5)ccc2OC)c1` (stereo unspecified), for which the midpoint of inhibition, the IC50, lay at 0.35 µM.

The target in a further data set is T1, Heat shock protein HSP90 (Homo sapiens) (UniProt P07900+P08238). Put plainly: Inhibition of HSP90 in human MCF7 cells assessed as induction of Her2 protein degradation at 0.5 times antiproliferative IC50 level incubated for 24 hrs by Western blotting method. The data set is classed as cell-based.
Conditions: not given
For orientation: Immunoblotting shows a protein as a band on a membrane.
Take `COc1cccc(-c2cc(C(=O)Nc3cc4ccc5c(c4oc3=O)NC(=O)C(CCCN3CCCCC3)O5)ccc2OC)c1` (stereo unspecified): the inhibition entry was “Active”.

As to `COc1cccc(-c2cc(C(=O)Nc3cc4ccc5c(c4oc3=O)NC(=O)C(CCCNC3CCCCC3)O5)ccc2OC)c1` (stereo unspecified), the inhibition entry is “Active”.

In a further data set the target is T1, Heat shock protein HSP90 (Homo sapiens). Put plainly: Inhibition of HSP90 in human MCF7 cells assessed as induction of Her2 protein degradation at 5 times antiproliferative IC50 level incubated for 24 hrs by Western blotting method. The data set is classed as cell-based.
Conditions: not given
For the compound `COc1cccc(-c2cc(C(=O)Nc3cc4ccc5c(c4oc3=O)NC(=O)C(CCCN3CCCCC3)O5)ccc2OC)c1` (stereo unspecified), the inhibition entry was “Active”.

In the case of `COc1cccc(-c2cc(C(=O)Nc3cc4ccc5c(c4oc3=O)NC(=O)C(CCCNC3CCCCC3)O5)ccc2OC)c1` (stereo unspecified), the inhibition entry is “Active”.

A further data set shares this target. Put plainly: Inhibition of HSP90 in human MCF7 cells assessed as induction of Raf1 protein degradation at 0.5 times antiproliferative IC50 level incubated for 24 hrs by Western blotting method. The data set is classed as cell-based.
Conditions: not given
Take `COc1cccc(-c2cc(C(=O)Nc3cc4ccc5c(c4oc3=O)NC(=O)C(CCCN3CCCCC3)O5)ccc2OC)c1` (stereo unspecified): the inhibition result was “Active”.

Turning to `COc1cccc(-c2cc(C(=O)Nc3cc4ccc5c(c4oc3=O)NC(=O)C(CCCNC3CCCCC3)O5)ccc2OC)c1` (stereo unspecified), the inhibition result is “Active”.

Another data set has the same target. The data set can be described thus: Inhibition of HSP90 in human MCF7 cells assessed as induction of Raf1 protein degradation at 5 times antiproliferative IC50 level incubated for 24 hrs by Western blotting method. The data set is classed as cell-based.
Conditions: not given
As to `COc1cccc(-c2cc(C(=O)Nc3cc4ccc5c(c4oc3=O)NC(=O)C(CCCN3CCCCC3)O5)ccc2OC)c1` (stereo unspecified), the inhibition entry was “Active”.

Turning to `COc1cccc(-c2cc(C(=O)Nc3cc4ccc5c(c4oc3=O)NC(=O)C(CCCNC3CCCCC3)O5)ccc2OC)c1` (stereo unspecified), the inhibition entry is “Active”.

Another data set has the same target. The data set can be described thus: Inhibition of HSP90 in human MCF7 cells assessed as induction of Akt protein degradation at 0.5 times antiproliferative IC50 level incubated for 24 hrs by Western blotting method. Type of data set: cell-based.
Conditions: not given
`COc1cccc(-c2cc(C(=O)Nc3cc4ccc5c(c4oc3=O)NC(=O)C(CCCN3CCCCC3)O5)ccc2OC)c1` (stereo unspecified): the inhibition result is “Active”.

Turning to `COc1cccc(-c2cc(C(=O)Nc3cc4ccc5c(c4oc3=O)NC(=O)C(CCCNC3CCCCC3)O5)ccc2OC)c1` (stereo unspecified), the inhibition entry was “Active”.

Another data set shares this target. The data set can be described thus: Inhibition of HSP90 in human MCF7 cells assessed as induction of Akt protein degradation at 5 times antiproliferative IC50 level incubated for 24 hrs by Western blotting method. Type of data set: cell-based.
Conditions: not given
`COc1cccc(-c2cc(C(=O)Nc3cc4ccc5c(c4oc3=O)NC(=O)C(CCCN3CCCCC3)O5)ccc2OC)c1` (stereo unspecified): the inhibition result is “Active”.

For `COc1cccc(-c2cc(C(=O)Nc3cc4ccc5c(c4oc3=O)NC(=O)C(CCCNC3CCCCC3)O5)ccc2OC)c1` (stereo unspecified), the inhibition result is “Active”.

For the next data set the target is unchanged. The data set can be described thus: Inhibition of HSP90 in human MCF7 cells assessed as induction of Her2 protein degradation at 0.2 to 10 uM incubated for 24 hrs by Western blotting method. Type of data set: cell-based.
Conditions: not given
For the compound `COc1cccc(-c2cc(C(=O)Nc3cc4ccc5c(c4oc3=O)NC(=O)C(CCCN3CCCCC3)O5)ccc2OC)c1` (stereo unspecified), the inhibition entry is “Dose-dependent effect”.

The target is the same in the next data set. Put plainly: Inhibition of HSP90 in human MCF7 cells assessed as induction of Raf1 protein degradation at 0.2 to 10 uM incubated for 24 hrs by Western blotting method. Type of data set: cell-based.
Conditions: not given
Regarding `COc1cccc(-c2cc(C(=O)Nc3cc4ccc5c(c4oc3=O)NC(=O)C(CCCN3CCCCC3)O5)ccc2OC)c1` (stereo unspecified), the inhibition entry is “Dose-dependent effect”.

The target is the same in another data set. The data set can be described thus: Inhibition of HSP90 in human MCF7 cells assessed as induction of Akt protein degradation at 0.2 to 10 uM incubated for 24 hrs by Western blotting method.
Conditions: not given
Type of data set: cell-based.
For the compound `COc1cccc(-c2cc(C(=O)Nc3cc4ccc5c(c4oc3=O)NC(=O)C(CCCN3CCCCC3)O5)ccc2OC)c1` (stereo unspecified), the inhibition entry is “Dose-dependent effect”.

In another data set the test system is MCF7. Put plainly: Effect on actin protein expression in human MCF7 cells at 0.2 to 10 uM incubated for 24 hrs by Western blotting method. Type of data set: cell-based. Particulars: mcf7, 24 h.
In the case of `COc1cccc(-c2cc(C(=O)Nc3cc4ccc5c(c4oc3=O)NC(=O)C(CCCN3CCCCC3)O5)ccc2OC)c1` (stereo unspecified), the Activity entry is “Non-toxic”.

The subject of a further data set is MCF7. The data set can be described thus: Effect on HSP90 protein expression in human MCF7 cells at 0.2 to 10 uM incubated for 24 hrs by Western blotting method. The settings on record: mcf7, 24 h. The data set is classed as cell-based.
With `COc1cccc(-c2cc(C(=O)Nc3cc4ccc5c(c4oc3=O)NC(=O)C(CCCN3CCCCC3)O5)ccc2OC)c1` (stereo unspecified), the Activity result is “Non-toxic”.
